According to PMC3487391 (Journal of medicinal chemistry, 2011):

How the values were obtained:
[1] = molecular target: T1, CARM1 (Homo sapiens, UniProt Q86X55); assay: In vitro methylation assay, CARM1 with PABP1 as substrate; assay type: biochemical; details: for effect against PABP1 methylation by CARM1 (fluorograph): compound at 20 μM
T1 sequence (Q86X55 1-608): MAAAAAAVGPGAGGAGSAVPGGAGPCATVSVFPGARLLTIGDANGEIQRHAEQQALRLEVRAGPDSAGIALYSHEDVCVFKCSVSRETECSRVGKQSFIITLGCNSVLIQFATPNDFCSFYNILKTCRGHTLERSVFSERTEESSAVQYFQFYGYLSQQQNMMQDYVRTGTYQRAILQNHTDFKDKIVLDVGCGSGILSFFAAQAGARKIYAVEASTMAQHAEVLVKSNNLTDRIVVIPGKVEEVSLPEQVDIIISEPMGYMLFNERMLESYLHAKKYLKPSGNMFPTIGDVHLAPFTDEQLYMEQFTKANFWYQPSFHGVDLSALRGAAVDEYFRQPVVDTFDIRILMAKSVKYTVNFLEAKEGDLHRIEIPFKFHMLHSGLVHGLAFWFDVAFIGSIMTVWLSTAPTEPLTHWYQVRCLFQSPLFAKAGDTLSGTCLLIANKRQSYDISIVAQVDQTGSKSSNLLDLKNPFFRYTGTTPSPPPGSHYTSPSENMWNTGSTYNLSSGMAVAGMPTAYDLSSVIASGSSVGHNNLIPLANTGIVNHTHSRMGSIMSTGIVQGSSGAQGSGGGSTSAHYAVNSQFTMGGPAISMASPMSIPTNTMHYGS

[2] = tested on: Flag-PABP1 methylation in HEK293 cells; assay: Tetracycline-inducible Flag-PABP1 methylation reporter system in HEK293 cells; assay type: cell-based, human; details: tetracycline-induced Flag-PABP1, methyl-specific PABP1 antibody
In short: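 HEK293 cells engineered with a tetracycline-controlled TetR repressor carry tetO-regulated Flag-PABP1. Tetracycline is added with test compound to induce Flag-PABP1. Lysates are resolved by SDS-PAGE, where Flag-PABP1 migrates slower than endogenous PABP1. Its methylation is detected by immunoblot with an in-house methyl-specific PABP1 antibody.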

[3] = molecular target: T2, SET7 (Homo sapiens, UniProt Q8WTS6); assay: In vitro methylation assay, SET7 with histone H3 as substrate; assay type: biochemical; details: compound at 100 μM
T2 sequence (Q8WTS6 1-366): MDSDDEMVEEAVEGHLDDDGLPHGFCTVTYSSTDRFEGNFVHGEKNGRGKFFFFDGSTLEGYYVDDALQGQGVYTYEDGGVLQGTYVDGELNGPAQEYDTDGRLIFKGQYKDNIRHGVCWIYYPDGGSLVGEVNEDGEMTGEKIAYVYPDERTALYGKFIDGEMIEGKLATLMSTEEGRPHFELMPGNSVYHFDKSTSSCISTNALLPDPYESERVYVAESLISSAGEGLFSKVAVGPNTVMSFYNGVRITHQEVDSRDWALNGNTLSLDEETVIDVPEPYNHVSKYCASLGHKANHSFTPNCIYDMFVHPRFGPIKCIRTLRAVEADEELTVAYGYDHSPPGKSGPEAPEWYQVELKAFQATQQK

[4] = molecular target: PRMT3 (Homo sapiens, UniProt O60678); assay: In vitro methylation fluorograph, PRMT3 with NPL3 and rpS2 as substrates; assay type: biochemical; details: compound at 100 μM
In short: (§1)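 Recombinant enzyme (0.1–0.2 μM) and substrate (0.5–1.5 μM) are incubated with [methyl-³H]AdoMet (85 Ci/mmol) in PBS pH 7.4. Test compound is present at 100 μM. Reactions run 90 min at 30 °C, are resolved by SDS/PAGE and transferred to PVDF. The membrane is sprayed with Enhance and exposed to film overnight. Substrate bands are located by Ponceau S, excised and counted (dpm) for graphic depiction.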

[5] = molecular target: T3, G9a (Homo sapiens, UniProt Q96KQ7); assay: In vitro methylation fluorograph, G9a with H3 as substrate; assay type: biochemical; details: compound at 100 μM
T3 sequence (Q96KQ7 1-1210): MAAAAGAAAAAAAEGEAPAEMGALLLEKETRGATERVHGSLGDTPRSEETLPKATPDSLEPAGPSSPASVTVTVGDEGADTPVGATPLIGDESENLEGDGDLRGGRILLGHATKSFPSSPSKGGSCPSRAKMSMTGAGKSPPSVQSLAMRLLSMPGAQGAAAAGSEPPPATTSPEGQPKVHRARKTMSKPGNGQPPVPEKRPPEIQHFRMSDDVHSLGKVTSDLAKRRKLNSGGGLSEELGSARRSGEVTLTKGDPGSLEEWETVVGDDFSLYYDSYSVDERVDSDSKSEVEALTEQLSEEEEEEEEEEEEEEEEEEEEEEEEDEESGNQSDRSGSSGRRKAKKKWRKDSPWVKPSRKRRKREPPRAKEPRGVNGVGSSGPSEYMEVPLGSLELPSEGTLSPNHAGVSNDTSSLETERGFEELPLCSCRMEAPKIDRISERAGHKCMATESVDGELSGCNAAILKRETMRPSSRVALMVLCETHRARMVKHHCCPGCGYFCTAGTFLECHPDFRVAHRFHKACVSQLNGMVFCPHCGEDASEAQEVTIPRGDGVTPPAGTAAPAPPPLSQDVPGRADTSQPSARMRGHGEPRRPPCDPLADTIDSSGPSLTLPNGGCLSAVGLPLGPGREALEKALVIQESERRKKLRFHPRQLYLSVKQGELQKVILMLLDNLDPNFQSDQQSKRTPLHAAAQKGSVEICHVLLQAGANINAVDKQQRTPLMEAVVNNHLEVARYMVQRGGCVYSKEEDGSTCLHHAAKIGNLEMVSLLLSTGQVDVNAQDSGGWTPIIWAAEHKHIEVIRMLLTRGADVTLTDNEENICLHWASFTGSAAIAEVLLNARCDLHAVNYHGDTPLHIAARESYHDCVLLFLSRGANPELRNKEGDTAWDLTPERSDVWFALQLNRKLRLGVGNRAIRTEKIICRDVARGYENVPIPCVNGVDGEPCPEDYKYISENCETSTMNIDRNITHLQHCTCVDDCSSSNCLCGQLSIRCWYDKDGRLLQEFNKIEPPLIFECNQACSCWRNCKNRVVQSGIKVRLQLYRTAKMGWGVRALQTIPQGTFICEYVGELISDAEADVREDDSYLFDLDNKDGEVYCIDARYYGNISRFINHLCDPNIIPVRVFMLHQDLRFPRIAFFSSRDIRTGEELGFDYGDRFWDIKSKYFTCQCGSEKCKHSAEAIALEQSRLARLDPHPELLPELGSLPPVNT
In short: as §1

[6] = molecular target: T4, Suv39H1 (Homo sapiens, UniProt O43463); assay: In vitro methylation fluorograph, Suv39H1 with H3 as substrate; assay type: biochemical; details: compound at 100 μM
T4 sequence (O43463 1-412): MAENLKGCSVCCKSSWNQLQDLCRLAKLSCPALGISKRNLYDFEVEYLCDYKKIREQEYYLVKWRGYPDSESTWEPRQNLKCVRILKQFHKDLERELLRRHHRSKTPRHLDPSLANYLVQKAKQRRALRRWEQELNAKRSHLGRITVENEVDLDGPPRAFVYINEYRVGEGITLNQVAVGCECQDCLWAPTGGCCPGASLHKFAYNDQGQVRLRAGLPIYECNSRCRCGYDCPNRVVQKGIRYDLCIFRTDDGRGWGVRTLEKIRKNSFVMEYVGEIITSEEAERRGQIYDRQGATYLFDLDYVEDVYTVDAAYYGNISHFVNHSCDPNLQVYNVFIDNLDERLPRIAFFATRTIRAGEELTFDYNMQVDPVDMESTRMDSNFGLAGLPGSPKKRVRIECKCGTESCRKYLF
In short: as §1

[7] = tested on: LNCaP cells; assay: Cell viability by Cell Titer-Glo; assay type: cell-based; details: at concentrations that impacted the luciferase assay
In short: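 LNCaP cells are grown in phenol-red-free RPMI1640 with 10% charcoal-stripped FCS and transfected with PSA(ARE)-LUC and CMV-Renilla. After 12 h they are treated with 20 nM DHT plus increasing concentrations of test compound. After 42–44 h, cells are washed twice with PBS and harvested, and 1/6 of them is assayed with CellTiter-Glo luminescent reagent for ATP-based viability.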

[8] = molecular target: DOTL1 (Homo sapiens, UniProt Q8TEK3); assay: In vitro methylation fluorograph, DOTL1 with nucleosome as substrate; assay type: biochemical; details: compound at 100 μM
In short: as §1

[9] = molecular target: T1, CARM1; assay type: biochemical; details: compound at 100 μM; substrates PABP1, CA150, SmB, histone H3
In short: as §1

[10] = molecular target: PRMT5 (Homo sapiens, UniProt O14744); assay: In vitro methylation fluorograph, PRMT5 with histone H4 as substrate; assay type: biochemical; details: compound at 100 μM
In short: as §1

[11] = tested on: PSA promoter in LNCaP cells; assay: PSA luciferase assay in LNCaP cells; assay type: cell-based, human; details: two days, relative to CMV-Renilla control
In short: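 LNCaP cells are grown in phenol-red-free RPMI1640 with 10% charcoal-stripped FCS and seeded ~20 h before Lipofectamine transfection with 300 ng PSA(ARE)-LUC and 2 ng humanized CMV-Renilla. After 12 h, cells receive 20 nM DHT plus test compound at increasing concentrations. After 42–44 h, 5/6 of the washed, harvested cells go to a dual luciferase assay, normalised to Renilla. Values are mean ± SD of triplicates.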

Sequence of DOTL1 (Q8TEK3 whole entry): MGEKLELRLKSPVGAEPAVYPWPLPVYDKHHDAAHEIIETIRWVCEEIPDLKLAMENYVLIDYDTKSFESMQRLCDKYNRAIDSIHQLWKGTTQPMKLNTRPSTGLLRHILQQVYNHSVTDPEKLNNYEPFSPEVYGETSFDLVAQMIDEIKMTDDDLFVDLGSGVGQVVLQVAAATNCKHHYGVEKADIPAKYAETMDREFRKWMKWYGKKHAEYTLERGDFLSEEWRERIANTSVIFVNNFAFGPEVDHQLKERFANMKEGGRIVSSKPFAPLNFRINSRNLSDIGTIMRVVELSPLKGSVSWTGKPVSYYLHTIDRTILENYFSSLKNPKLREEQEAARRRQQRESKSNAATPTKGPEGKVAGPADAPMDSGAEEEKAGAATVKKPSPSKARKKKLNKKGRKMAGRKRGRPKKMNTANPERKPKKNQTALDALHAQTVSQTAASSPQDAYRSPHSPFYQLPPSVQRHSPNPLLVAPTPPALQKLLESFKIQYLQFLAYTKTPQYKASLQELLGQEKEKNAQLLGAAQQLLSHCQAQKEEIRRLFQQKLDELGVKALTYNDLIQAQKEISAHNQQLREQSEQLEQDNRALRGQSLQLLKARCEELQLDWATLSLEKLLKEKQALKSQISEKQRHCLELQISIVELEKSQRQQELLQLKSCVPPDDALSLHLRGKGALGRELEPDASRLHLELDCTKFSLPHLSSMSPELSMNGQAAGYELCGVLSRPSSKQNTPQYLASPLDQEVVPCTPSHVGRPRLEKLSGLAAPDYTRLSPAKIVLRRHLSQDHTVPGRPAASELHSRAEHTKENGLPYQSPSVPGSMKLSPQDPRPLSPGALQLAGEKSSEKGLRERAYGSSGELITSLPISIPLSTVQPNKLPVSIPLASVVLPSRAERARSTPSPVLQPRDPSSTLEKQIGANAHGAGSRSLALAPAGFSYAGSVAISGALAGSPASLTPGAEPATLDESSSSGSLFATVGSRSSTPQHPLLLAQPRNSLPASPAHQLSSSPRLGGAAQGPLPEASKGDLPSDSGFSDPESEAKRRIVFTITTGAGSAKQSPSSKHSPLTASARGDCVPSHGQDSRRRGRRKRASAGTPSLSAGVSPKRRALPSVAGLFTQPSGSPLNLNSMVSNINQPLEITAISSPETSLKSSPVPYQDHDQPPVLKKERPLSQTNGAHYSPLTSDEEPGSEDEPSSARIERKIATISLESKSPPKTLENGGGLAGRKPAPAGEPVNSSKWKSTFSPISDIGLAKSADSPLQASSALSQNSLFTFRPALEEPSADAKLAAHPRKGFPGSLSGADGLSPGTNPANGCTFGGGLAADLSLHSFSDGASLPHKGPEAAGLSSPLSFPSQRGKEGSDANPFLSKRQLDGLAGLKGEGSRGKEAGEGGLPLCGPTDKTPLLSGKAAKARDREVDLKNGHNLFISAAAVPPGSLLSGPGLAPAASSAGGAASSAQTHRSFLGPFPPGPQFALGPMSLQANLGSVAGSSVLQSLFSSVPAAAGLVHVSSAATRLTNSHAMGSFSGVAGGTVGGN
Sequence of PRMT3 (O60678 whole entry, species assumed): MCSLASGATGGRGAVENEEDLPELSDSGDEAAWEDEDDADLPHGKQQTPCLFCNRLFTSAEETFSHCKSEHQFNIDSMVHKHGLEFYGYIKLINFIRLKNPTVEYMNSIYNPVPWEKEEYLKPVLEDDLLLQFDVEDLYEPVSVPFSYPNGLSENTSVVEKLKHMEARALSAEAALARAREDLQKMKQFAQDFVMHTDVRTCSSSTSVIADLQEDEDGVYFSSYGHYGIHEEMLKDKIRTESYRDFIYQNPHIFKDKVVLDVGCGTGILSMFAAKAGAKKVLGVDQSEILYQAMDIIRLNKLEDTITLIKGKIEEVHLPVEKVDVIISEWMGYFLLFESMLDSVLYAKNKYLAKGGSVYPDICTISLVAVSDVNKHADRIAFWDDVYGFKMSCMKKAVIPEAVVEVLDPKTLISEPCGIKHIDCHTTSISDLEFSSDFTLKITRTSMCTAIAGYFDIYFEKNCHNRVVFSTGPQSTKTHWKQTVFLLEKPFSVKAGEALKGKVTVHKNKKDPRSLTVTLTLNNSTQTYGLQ
Sequence of PRMT5 (O14744 whole entry, species assumed): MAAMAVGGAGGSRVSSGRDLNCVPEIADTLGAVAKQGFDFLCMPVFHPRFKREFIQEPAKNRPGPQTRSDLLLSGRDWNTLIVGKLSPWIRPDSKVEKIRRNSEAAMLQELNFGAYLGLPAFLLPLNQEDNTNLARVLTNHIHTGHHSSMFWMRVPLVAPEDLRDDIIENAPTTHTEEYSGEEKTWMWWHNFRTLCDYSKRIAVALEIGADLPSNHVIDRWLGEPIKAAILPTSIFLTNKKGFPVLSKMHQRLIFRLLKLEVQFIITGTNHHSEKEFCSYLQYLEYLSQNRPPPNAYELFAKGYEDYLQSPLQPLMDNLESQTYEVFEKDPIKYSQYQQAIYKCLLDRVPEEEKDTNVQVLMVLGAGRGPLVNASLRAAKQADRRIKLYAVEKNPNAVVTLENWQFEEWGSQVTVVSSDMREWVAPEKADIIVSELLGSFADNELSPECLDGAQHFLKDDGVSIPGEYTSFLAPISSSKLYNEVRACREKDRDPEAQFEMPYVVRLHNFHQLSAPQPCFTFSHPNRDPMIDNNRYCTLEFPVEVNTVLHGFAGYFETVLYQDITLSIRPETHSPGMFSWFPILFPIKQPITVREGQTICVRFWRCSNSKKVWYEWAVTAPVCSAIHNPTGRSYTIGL

SMILES | enzyme preference of inhibition (in words) ([1]; series 7a-m, IC50 determination vs PRMT1, CARM1, SET7 (Table S1)) | inhibition of Flag-PABP1 methylation [2] | activity against SET7 (fluorograph) [3] | inhibition of PRMT3 (fluorograph) [4] | activity against G9a (fluorograph) [5] | activity against Suv39H1 (fluorograph) [6] | effects on cell viability [7] | activity against DOTL1 (fluorograph) [8] | inhibition of CARM1 activity on various substrates (fluorograph) [9] | effect against PABP1 methylation by CARM1 (fluorograph) [1] | inhibition of PRMT5 (fluorograph) [10] | concentration effective on PSA reporter activity [11]
O=C1/C(=C/c2ccc(O)c(Br)c2)CN(Cc2ccccc2)C/C1=C\c1ccc(O)c(Br)c1 [7g, 1-benzyl-3,5-bis(3-bromo-4-hydroxybenzylidene) piperidin-4-one] | preferably inhibited CARM1 | able to inhibit | No significant activity | able to inhibit to some extent | No significant activity | No significant activity | no or little effects | No significant activity | strongly inhibited |  |  | 
Cc1ccc(CN2C/C(=C\c3ccc(O)c(Br)c3)C(=O)/C(=C/c3ccc(O)c(Br)c3)C2)cc1 [8c] |  |  |  |  |  |  |  |  |  | no effect |  | 
O=C1/C(=C/c2ccc(O)c(Br)c2)CN(Cc2cccc(Cl)c2)C/C1=C\c1ccc(O)c(Br)c1 [8e] |  | only 7g was able to inhibit | No significant activity | able to inhibit to some extent | No significant activity | No significant activity |  | No significant activity | strongly inhibited |  | high inhibition | 
O=C1/C(=C/c2ccc(O)c(Br)c2)CN(CCCc2ccccc2)C/C1=C\c1ccc(O)c(Br)c1 [8k] |  |  |  |  |  |  |  |  |  | no effect |  | 
O=C1/C(=C/c2ccc(O)c(Br)c2)CN(CC(=O)c2ccccc2)C/C1=C\c1ccc(O)c(Br)c1 [8l] |  | only 7g was able to inhibit | No significant activity |  | No significant activity | No significant activity | no or little effects | No significant activity | strongly inhibited |  | high inhibition | 30 µM
